hERG protect = hERG rescue from dofetilide block, primary screen, cell-based, CHO-hERG, FluxOR thallium flux, dofetilide IC70; Voltage-gated inwardly rectifying potassium channel KCNH2 (Homo sapiens), Q12809; dofetilide IC70 present; activation (rescue from dofetilide block), less the hit threshold, % at 10 µM; hit rate 0.51% among 310,000; AID 1511, 2009;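 active = activation above the mean of controls blocked by dofetilide plus 5 SD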;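 note: thallium influx through hERG after potassium depolarization seen as dye fluorescence rise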
Target sequence (Q12809 whole entry, looked up): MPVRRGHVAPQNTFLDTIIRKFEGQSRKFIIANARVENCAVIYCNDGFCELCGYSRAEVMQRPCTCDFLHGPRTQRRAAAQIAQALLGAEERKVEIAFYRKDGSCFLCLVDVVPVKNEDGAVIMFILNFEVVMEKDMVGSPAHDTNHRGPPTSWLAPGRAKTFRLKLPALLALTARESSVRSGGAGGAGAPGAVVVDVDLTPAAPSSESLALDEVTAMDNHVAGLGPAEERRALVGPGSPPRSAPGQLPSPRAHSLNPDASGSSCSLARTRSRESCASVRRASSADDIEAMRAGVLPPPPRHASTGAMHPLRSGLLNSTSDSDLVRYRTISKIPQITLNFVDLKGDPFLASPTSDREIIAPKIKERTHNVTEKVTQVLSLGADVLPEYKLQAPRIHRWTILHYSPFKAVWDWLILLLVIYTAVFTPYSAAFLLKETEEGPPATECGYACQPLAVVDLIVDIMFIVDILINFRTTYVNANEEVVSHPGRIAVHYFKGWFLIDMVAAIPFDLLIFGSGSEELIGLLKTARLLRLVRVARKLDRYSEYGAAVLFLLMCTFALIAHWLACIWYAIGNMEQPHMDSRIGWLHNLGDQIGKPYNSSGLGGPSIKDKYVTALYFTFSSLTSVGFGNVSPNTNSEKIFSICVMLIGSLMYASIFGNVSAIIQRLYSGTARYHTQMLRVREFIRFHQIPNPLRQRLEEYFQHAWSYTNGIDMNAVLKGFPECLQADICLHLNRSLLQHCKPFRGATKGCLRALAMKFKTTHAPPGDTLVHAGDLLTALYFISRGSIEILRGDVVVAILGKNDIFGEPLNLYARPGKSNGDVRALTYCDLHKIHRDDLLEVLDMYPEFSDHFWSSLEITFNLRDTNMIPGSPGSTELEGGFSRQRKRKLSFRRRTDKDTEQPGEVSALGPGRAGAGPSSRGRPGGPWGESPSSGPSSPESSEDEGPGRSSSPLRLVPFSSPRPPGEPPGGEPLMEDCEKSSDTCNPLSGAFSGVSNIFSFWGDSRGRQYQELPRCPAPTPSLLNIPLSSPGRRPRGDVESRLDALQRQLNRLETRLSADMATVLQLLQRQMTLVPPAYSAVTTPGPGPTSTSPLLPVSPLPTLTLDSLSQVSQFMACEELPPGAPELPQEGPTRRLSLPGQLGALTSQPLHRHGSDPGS
KCNK3 block = human KCNK3 channel inhibitors, primary screen, CHO cells, FluxOR thallium flux, B-score; Potassium channel subfamily K member 3 (Homo sapiens), O14649; FluxOR fluorescence; active compounds read low; B-score at 10 µM; hit rate 0.84% among 340,000; AID 602410, 2012;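 active = B-score under library mean minus 4 SD, starting fluorescence ratio at most library mean plus 5 SD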;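 note: more negative B-score means stronger inhibition of thallium flux through KCNK3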
KCNQ1 block = inhibitors of human KCNQ1 channel, primary screen, cell-based, thallium flux, high-throughput | Potassium voltage-gated channel subfamily KQT member 1 (Homo sapiens), P51787 | CHO-K1 KCNQ1, FluxOR thallium flux fluorescence; active compounds read high | B-score at 10 µM | hit rate 1.3% among 310,000 | AID 2642, 2010;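 active = compounds whose thallium flux B-score, printed positive for inhibition, exceeds three library SD while starting fluorescence stays within three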;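 note: channel opened by potassium depolarization with thallium stimulus after 20 min compound exposure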
KCNK9 block = KCNK9 potassium channel inhibitors, primary screen, HEK293 cells, thallium flux | Potassium channel subfamily K member 9 (Homo sapiens), Q9NPC2 | FluxOR thallium flux fluorescence; active compounds read low | B-score at 10 µM | hit rate 1.2% among 310,000 | AID 488922, 2010;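 active = ratio B-score over 3 SD below the library mean, with starting fluorescence within 5 SD of its mean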;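 note: negative B-score means less thallium flux so channel inhibition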
KCNQ1 pot = potentiators or activators of KCNQ1 channel, primary screen, cell-based, thallium flux, high-throughput; hit rate 0.35% among 310,000; CHO-K1 KCNQ1, thallium flux FluxOR fluorescence; active compounds read high; B-score at 10 µM; AID 2648, 2010; Potassium voltage-gated channel subfamily KQT member 1 (Homo sapiens), P51787;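 active = fluorescence ratio B-score, a plate-corrected score, at least three library SD, with initial intensity B-score within 5 SD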
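Material: CHO-K1 cells stably expressing KCNQ1. Medium: assay buffer for compound exposure, DMSO matched across wells. Reagent: K+/Tl+ depolarizing stimulus. Compound dosing: single-concentration screen. Times: 37 °C overnight plating, 90-min dark dye load, 20-min compound pretreatment. Technique: FluxOR Tl+ flux fluorescence.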
Kir21 inh = inhibitors of mouse Kir2.1 inward-rectifier potassium channel; B-score at 10 µM; hit rate 0.85% among 310,000; HEK293-Kir2.1, FluxOR thallium flux fluorescence; active compounds read low; Inward rectifier potassium channel 2 (Mus musculus), P35561;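 active = fluorescence ratio B-score at or below minus 3 SD of library scores, with starting-brightness B-score within 2 SD, cut at about -4.2 in these data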;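 note: channel flux triggered by added potassium and thallium sulfate stimulus; B-score of peak minus minimum fluorescence over baseline after thallium stimulus; more negative B-score means stronger Kir2.1 block with less thallium influx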
The depositor's hits bear a star; i = inactive; / = no result given. Only some compounds are listed: those with a hit (about 3.8% of all), similar ones and a draw of the others.

SMILES	hERG protect	KCNK3 block	KCNQ1 block	KCNK9 block	KCNQ1 pot	Kir21 inh
CC(NCCS(=O)(=O)c1ccc(Cl)cc1)c1cccc(Cl)c1 (stereo not given)	-5.6	i	i	i	i	-12.9*
COc1ccc(S(=O)(=O)N2CCCC2CNC(=O)c2cccc(OC)c2)cc1 (stereo not given)	-13.5	i	i	i	i	-1.32
Cc1ccc(C(=O)c2cc([N+](=O)[O-])ccc2N2CCCCC2)c(C)c1	-4.1	i	i	-7.46*	i	0.4
COc1ccccc1C(=O)Nc1onc(C)c1C#N	6.2*	i	i	i	i	-0.56
CC1(C)N=C(N)NC(Nc2cccc(Br)c2)=N1	-6.3	i	i	i	9*	0.07
CCOc1ccccc1Nc1ccnc2cc(Cl)ccc12	-12.3	i	i	i	i	0.48
CC1CCCC(C)N1C(=O)COC(=O)CNC(=O)c1ccccc1 (stereo not given)	/	i	/	/	/	/
Cc1cc(C)c2sc(N(CCN(C)C)C(=O)c3ccc4ccccc4c3)nc2c1	-15.7	i	i	i	i	0.94
CCOc1cc(S(=O)(=O)NCc2ccccn2)c(C)cc1C	-12.7	/	i	i	i	-4.71*
CN(CC(=O)NCCc1ccc(F)cc1)Cc1cccs1	-14.9	i	i	i	i	-0.63
O=C(OCc1ccccc1)c1cccc(-c2nnc(-c3ccccc3)o2)c1	-34.1	i	i	i	i	-0.52
CCC(C)Sc1cc(-c2nc3ccccn3c2NC2CCCCC2)ccc1OC (stereo not given)	-12.2	i	8*	i	i	0.25
C=CCNC(=S)NNc1nc2c(c(=O)[nH]1)C1(CCCCC1)Cc1ccccc1-2	-14.2	i	8*	i	i	3.66
O=C(N/N=C/c1coc2ccccc2c1=O)c1cccc([N+](=O)[O-])c1	-7.8	i	7*	i	i	-1.19
C=CCN1C(=O)S/C(=C/c2ccsc2)C1=O	-1.0	i	i	i	i	-1.34
O=C(NCc1nc2ccccc2[nH]1)C1=C[C@@H](c2ccccc2)C[C@@H](OCCCCO)O1	-5.8	i	i	i	i	-0.25
COc1ccc(C2=NN(c3ccccc3)C(=O)/C2=C\c2ccc(O)c(OC)c2)cc1	-3.8	i	11*	i	i	0.63
Cc1ccc(COC(=O)c2cccc(S(=O)(=O)N3CCCCC3)c2)cc1	/	-11*	/	/	/	/
Cc1ccc(C(C)C)cc1S(=O)(=O)NCc1ccccn1	-1.7	i	i	i	i	-5.83*
COc1cccc(N2CCN(C(=O)c3cc4cc(Cl)ccc4[nH]3)CC2)c1	-8.8	i	i	i	i	-0.01
CNC(=S)Nc1sc2c(c1C(=O)OC)CCC2	11.0*	i	i	i	16*	0.15
Nn1c(Cc2cccc3ccccc23)nnc1SCCOc1ccc(F)cc1	-7.5	i	i	-7.86*	i	-0.4
CC(C)(C)NC(=O)Nc1nnc(SCC(=O)NC2CCCCC2)s1	-3.5	i	i	i	i	-1.4
O=C(O)CCCN1C(=O)/C(=C/c2cn(-c3ccccc3)nc2-c2cccs2)SC1=S	-26.1	i	i	i	i	-0.36
CNC[C@@H](Cc1ccccc1)NC[C@@H](CC1CCCCC1)NCCCc1ccccc1	-25.0	i	7*	-8.06*	i	-11*
SMILES	hERG protect	KCNK3 block	KCNQ1 block	KCNK9 block	KCNQ1 pot	Kir21 inh
CC(C)c1ccc(C(=O)CN2C(=O)NC3(CCc4ccccc43)C2=O)cc1 (stereo not given)	/	i	/	/	/	/
O=c1nc2ccc(Cl)cn2c2ccc(S(=O)(=O)N3CCOCC3)cc12	-1.6	i	i	i	i	-0.18
COC(=O)Cc1nnc(SCC(=O)Nc2ccccc2)c2ccccc12	-7.8	i	i	i	i	0.22
C=CCn1c2ccccc2c(=O)c2cc(C#Cc3ccsc3)ccc21	8.9*	/	i	i	i	0.7
Cc1cc(C(=O)CSc2ncnc3ccccc23)c(C)n1C1CC1	/	i	/	/	/	/
CCN(CC)CC(O)COC(c1ccccc1)c1ccccc1 (stereo not given)	-4.6	i	i	i	i	0.28
CCN(CC)C(=O)c1cc2sc3ccccc3c2s1	-8.8	i	i	-7.53*	i	-1.24
CCC(=O)N1CCN(c2nc(CC)nc3sc4c(c23)CCCC4)CC1	1.7	i	i	i	i	0.12
O=C(Nc1ccc([N+](=O)[O-])cc1)/C(=C/c1cccc([N+](=O)[O-])c1)NC(=O)C1CCCCC1	-3.5	i	i	-6.87*	i	-0.32
COc1ccc(CN(CC(O)COCc2ccccc2)S(=O)(=O)c2ccccc2Br)cc1 (stereo not given)	/	i	/	/	/	/
COc1cc(C(=O)NS(=O)(=O)c2ccccc2C)ccc1Cc1cn(C)c2ccc(NC(=O)OC3CCCC3)cc12	-32.9	/	10*	i	i	-0.79
O=C(NCc1ccc(F)cc1)c1ccc(N2CCc3ccccc32)c([N+](=O)[O-])c1	-10.1	i	i	i	i	-5.39*
CSCCC(NC(=O)c1ccco1)C(=O)N1CCN(c2ccccc2O)CC1 (stereo not given)	/	i	/	/	/	/
CC12CCC(=O)N1C(C(=O)Nc1ccccc1N1CCCCC1)CS2 (stereo not given)	/	i	/	/	/	/
O=[N+]([O-])c1ccc(Cl)cc1P(=O)(O)c1cc(Cl)ccc1[N+](=O)[O-]	/	i	/	/	/	/
NC(N)=N/N=C/c1ccc2cccc(OCc3ccccc3)c2n1	-25.4	i	6*	i	i	-5.26*
COc1ccc(C2(C(=O)NCCc3ccccc3)CCCC2)cc1	-14.8	i	i	i	i	-3.15
COc1cc(NC(=O)C(=O)NNC(=O)C2CCCCC2)c(OC)cc1Cl	1.7	i	i	i	i	0.25
CN1CCN(Cc2cccc(Oc3ccccc3)c2)CC1	-10.4	i	i	i	i	-0.38
O=S(=O)(NCc1ccc(Cl)cc1)c1cccc2cccnc12	-10.5	i	i	i	i	-4.53*

Screens: PubChem BioAssay, Johns Hopkins Ion Channel Center
